Data reported in ChEMBL document CHEMBL1156534, “Hemopressin is an inverse agonist of CB1 cannabinoid receptors” (Proc Natl Acad Sci U S A, 2007).
Activity calls are given as the source filed them.

What was measured:
[1] = molecular target: T1, Type-1 angiotensin II receptor (Homo sapiens) (UniProt P30556); assay: Antagonist activity at AT1 angiotensin receptor expressed in HEK293 cells assessed as blockade of secreted alkaline phosphatase activity at 1 uM after 6 hrs relative to control; format: functional, cell-based
T1 sequence (whole entry): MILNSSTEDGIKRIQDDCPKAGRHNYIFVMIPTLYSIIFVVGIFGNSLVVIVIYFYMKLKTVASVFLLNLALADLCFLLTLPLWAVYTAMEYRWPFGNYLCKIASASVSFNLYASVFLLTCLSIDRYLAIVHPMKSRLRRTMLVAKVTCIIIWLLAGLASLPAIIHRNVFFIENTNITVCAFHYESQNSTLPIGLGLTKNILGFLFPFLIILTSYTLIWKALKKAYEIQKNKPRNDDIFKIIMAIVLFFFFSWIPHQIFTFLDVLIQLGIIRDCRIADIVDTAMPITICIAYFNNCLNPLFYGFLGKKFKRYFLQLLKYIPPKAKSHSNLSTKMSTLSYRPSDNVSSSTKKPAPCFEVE
In short: (§1)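 HEK-293 cells transiently co-transfected with pCRE-SeAP and a Flag-tagged receptor, 30,000 cells/well on poly-L-lysine. They were serum-starved 16–18 h, then exposed 6 h in serum-free medium to 10 μM forskolin (omitted for β2) plus the receptor agonist (100 nM), with or without peptide (1 μM). Heat-treated supernatant SeAP was read by CSPD chemiluminescence. Mean ± SEM, n = 6.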

[2] = tested on: Rattus norvegicus; assay: Antihyperalgesic effects in Wistar rat assessed as reduction of carrageenan-induced paw pressure at 100 ug/kg, po after 3 hrs; format: functional, organism-based
In short: (§2)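 Male Wistar rats (200 g) received carrageenan 200 μg/paw intraplantar in saline into the right hind paw. Peptide was given at the same time: intraplantar 10 μg/paw, intrathecal 0.5 or 5 μg/kg, or oral 50 or 100 μg/kg; saline-treated rats served as controls. Paw-pressure withdrawal threshold (force ramp 16 g/s) was read at 0 and 3 h. n = 6–8.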

[3] = tested on: Rattus norvegicus; assay: Antihyperalgesic effects in Wistar rat assessed as reduction of carrageenan-induced paw pressure at 5 ug/kg, intrathecal after 3 hrs; format: functional, organism-based; in short: as §2
[4] = molecular target: T2, Type-2 angiotensin II receptor (Homo sapiens) (UniProt P50052); assay: Antagonist activity at AT2 angiotensin receptor expressed in SKNSH cells assessed as blockade of angiotensin 2-induced increase in antibody recognition at 100 nM by ELISA; format: functional, cell-based; design: scale not given: the % may be the effect or the level left
T2 sequence (whole entry): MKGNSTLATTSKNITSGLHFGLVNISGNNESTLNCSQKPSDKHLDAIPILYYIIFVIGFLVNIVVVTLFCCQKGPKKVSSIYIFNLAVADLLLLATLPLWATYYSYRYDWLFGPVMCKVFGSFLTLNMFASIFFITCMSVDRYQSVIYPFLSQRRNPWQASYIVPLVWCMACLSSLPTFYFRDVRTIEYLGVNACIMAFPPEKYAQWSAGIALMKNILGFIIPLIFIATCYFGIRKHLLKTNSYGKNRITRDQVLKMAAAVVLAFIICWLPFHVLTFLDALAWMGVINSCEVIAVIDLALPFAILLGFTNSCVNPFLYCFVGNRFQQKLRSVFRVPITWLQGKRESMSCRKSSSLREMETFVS

[5] = molecular target: Mu-type opioid receptor (Homo sapiens) (UniProt P35372); assay: Antagonist activity at mu opioid receptor expressed in HEK293 cells assessed as blockade of secreted alkaline phosphatase activity at 1 uM after 6 hrs relative to control; format: functional, cell-based; in short: as §1
Mu-type opioid receptor (Homo sapiens), sequence (P35372 whole entry): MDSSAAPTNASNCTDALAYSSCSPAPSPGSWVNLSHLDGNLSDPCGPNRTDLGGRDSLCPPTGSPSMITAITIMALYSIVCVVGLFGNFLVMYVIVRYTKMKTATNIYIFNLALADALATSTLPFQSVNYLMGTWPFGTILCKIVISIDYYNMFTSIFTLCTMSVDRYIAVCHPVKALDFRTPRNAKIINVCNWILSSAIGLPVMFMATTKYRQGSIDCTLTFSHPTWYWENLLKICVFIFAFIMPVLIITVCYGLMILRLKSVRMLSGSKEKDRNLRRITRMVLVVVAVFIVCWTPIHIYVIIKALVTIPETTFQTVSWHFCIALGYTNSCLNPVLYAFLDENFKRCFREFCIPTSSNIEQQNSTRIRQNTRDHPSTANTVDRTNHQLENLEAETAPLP

[6] = molecular target: T3, Alpha-2A adrenergic receptor (Homo sapiens) (UniProt P08913); assay: Antagonist activity at alpha2A adrenergic receptor expressed in HEK293 cells assessed as blockade of clonidine-mediated decrease in secreted alkaline phosphatase activity at 1 uM after 6 hrs relative to control; format: functional, cell-based; in short: as §1
T3 sequence (whole entry): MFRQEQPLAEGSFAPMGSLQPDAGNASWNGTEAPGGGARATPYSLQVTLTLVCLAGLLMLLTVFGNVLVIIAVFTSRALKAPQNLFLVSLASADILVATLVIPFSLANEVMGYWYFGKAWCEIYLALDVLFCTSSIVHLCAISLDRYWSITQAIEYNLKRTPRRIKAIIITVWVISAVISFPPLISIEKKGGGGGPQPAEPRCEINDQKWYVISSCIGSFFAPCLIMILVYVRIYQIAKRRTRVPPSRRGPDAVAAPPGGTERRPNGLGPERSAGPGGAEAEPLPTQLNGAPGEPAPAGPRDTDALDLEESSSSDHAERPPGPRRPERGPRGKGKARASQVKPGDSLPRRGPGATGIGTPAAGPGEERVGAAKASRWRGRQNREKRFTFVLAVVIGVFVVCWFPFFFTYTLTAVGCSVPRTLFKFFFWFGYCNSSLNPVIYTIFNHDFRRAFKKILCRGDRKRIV

[7] = molecular target: Delta-type opioid receptor (Homo sapiens) (UniProt P41143); assay: Antagonist activity at delta opioid receptor expressed in SKNSH cells assessed as blockade of deltorphin 2-induced increase in antibody recognition at 100 nM by ELISA relative to control; format: functional, cell-based; design: scale not given: the % may be the effect or the level left
Delta-type opioid receptor (Homo sapiens), sequence (P41143 whole entry): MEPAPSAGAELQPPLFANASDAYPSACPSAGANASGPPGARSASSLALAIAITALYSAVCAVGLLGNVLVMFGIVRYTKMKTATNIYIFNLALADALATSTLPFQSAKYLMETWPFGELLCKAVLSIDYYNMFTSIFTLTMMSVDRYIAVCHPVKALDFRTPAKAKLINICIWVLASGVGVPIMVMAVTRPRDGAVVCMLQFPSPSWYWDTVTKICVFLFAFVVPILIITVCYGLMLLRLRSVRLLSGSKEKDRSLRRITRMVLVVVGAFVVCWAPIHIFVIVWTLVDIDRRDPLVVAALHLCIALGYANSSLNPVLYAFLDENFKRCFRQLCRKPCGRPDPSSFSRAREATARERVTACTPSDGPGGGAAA

[8] = molecular target: T4, Cannabinoid receptor 2 (Rattus norvegicus) (UniProt Q9QZN9); assay: Antagonist activity at Long-Evans rat spleen CB2 receptor assessed as blockade of Hu210-induced increase in GTPgammaS binding; format: functional, tissue-based
T4 sequence (whole entry): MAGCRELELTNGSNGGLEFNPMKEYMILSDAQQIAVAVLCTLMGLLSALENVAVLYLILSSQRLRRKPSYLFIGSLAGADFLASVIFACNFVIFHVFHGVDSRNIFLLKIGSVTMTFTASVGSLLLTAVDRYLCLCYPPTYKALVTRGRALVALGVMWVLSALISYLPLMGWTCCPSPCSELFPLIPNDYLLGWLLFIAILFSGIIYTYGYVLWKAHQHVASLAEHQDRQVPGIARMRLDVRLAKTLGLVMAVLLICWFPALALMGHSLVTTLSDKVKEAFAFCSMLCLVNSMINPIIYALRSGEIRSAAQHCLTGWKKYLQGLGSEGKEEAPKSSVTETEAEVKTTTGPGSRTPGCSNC
In short: (§3)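 Membranes (10 μg) came from striatum (CB1) or spleen (CB2). They were tested in GTPγS-binding or adenylyl cyclase assays with Hu-210 and test ligand (0–1 μM), or with Hu-210 curves with or without 10 μM peptide; a 1 μM single-point combination was also used. Mean ± SE of triplicates.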

[9] = molecular target: Beta-2 adrenergic receptor (Homo sapiens) (UniProt P07550); assay: Antagonist activity at beta2 adrenergic receptor expressed in HEK293 cells assessed as blockade of […] in secreted alkaline phosphatase activity at 1 uM after 6 hrs relative to control; format: functional, cell-based; in short: as §1
Beta-2 adrenergic receptor (Homo sapiens), sequence (P07550 whole entry, looked up): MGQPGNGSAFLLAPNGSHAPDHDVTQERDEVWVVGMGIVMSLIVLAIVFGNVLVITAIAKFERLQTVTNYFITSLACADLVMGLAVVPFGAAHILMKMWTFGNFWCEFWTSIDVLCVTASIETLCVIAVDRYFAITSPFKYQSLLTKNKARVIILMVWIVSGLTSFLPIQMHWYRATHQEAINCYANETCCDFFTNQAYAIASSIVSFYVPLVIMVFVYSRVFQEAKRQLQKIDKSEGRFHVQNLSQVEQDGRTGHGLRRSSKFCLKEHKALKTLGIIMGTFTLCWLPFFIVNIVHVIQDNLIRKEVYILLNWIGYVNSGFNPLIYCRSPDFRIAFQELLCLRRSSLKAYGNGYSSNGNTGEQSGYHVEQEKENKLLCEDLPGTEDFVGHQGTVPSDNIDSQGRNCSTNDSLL

[10] = molecular target: Cannabinoid receptor 1 (Rattus norvegicus) (UniProt P20272); assay: Antagonist activity at Long-Evans rat striatal membrane CB1 receptor assessed as blockade of Hu210-mediated decrease in adenylate cyclase activity; format: functional; in short: as §3
Cannabinoid receptor 1 (Rattus norvegicus), sequence (P20272 whole entry): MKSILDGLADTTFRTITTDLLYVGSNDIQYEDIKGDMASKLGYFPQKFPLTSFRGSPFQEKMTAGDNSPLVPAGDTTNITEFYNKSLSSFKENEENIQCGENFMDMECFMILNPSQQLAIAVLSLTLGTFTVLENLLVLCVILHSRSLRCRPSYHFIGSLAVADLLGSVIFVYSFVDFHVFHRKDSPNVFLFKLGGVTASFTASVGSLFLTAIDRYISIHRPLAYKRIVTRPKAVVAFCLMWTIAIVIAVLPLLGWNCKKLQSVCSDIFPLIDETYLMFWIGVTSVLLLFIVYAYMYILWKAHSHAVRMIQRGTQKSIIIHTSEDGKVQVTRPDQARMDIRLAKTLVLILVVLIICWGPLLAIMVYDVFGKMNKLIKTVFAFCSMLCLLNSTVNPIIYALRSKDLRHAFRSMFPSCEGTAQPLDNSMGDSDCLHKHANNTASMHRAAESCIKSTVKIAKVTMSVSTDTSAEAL

[11] = molecular target: T4, Cannabinoid receptor 2 (Rattus norvegicus); assay: Antagonist activity at Long-Evans rat spleen CB2 receptor assessed as blockade of Hu210-mediated decrease in adenylate cyclase activity; format: functional, tissue-based; in short: as §3
[12] = molecular target: Cannabinoid receptor 1 (Rattus norvegicus, UniProt P20272); assay: Displacement of [3H]SR141716 from Long-Evans rat striatal membrane CB1 receptor
Cannabinoid receptor 1, sequence (P20272 whole entry): as above

Activity [1]: 0.98 | Activity [4]: 137% | Activity [5]: 0.98 | Activity [6]: 0.53 | Activity [7]: 131% | Activity [8]: inactive | Activity [9]: 1.24 | Activity [10]: Active | Activity [11]: inactive | EC50 [12]: 350 pM
SMILES: CC(C)C[C@H](NC(=O)[C@H](Cc1ccccc1)NC(=O)[C@H](CCCCN)NC(=O)[C@H](Cc1ccccc1)NC(=O)[C@H](CC(N)=O)NC(=O)[C@@H](NC(=O)[C@@H]1CCCN1)C(C)C)C(=O)N[C@@H](CO)C(=O)N[C@@H](Cc1cnc[nH]1)C(=O)O [HEMOPRESSIN]
Activity [2]: Active | Activity [3]: Active
